In ChEMBL document CHEMBL3784931, “Synthesis and evaluation of novel angiotensin II receptor 1 antagonists as anti-hypertension drugs” (Bioorg Med Chem, 2016):
Activity calls are given as the source filed them. No cut-off for these calls is given here.

Key:
[1] = Cmax in Wistar rat kidney at 10 mg/kg, po after 0.5 to 72 hrs by HPLC analysis; format: ADME, organism-based; parameters: dose 10 mg/kg, route oral
Procedure, shortened: (§1)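 Wistar rats were dosed orally and killed by abdominal aorta transection at 0.5, 1, 2, 4, 6, 8, 12, 24, 48 and 72 h. Organs were excised at once, minced and homogenized at 4 °C in normal saline to a 25% (w/v) homogenate. After spinning at 3000 × g, 4 °C, 10 min, supernatants were analysed by HPLC. Values are mean ± SEM, n = 5 per point.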

[2] = Elimination rate constant in Wistar rat spleen at 10 mg/kg, po after 0.5 to 72 hrs by HPLC analysis; format: ADME, organism-based; procedure, shortened: as §1
Mus musculus [3] = test: Acute toxicity in ICR mouse assessed as pathological changes in organs and tissues at 1200 to 6742.38, ig administered daily for 2 weeks measured on 15th day; format: organism-based; details: in vivo, po, 336 h
Procedure, shortened: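 ICR mice of both sexes (20 ± 2 g) dosed intragastrically at 1200–6742.38 mg/kg and observed for two weeks. Surviving mice then dissected and examined with the naked eye.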

Mus musculus [4] = test: Acute toxicity in ICR mouse assessed as respiratory movements at 1200 mg/kg, ig administered daily for 2 weeks measured during compound dosing; format: organism-based; details: in vivo, po, 336 h
Procedure, shortened: (§2)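 ICR mice, sixty in total, half male and half female, 20 ± 2 g. Intragastric dosing at 1200, 1600, 2133.3, 2844.40, 5056.79 or 6742.38 mg/kg. Animals watched daily over two weeks for survival and physiological abnormalities or untoward reactions. Percent mortality recorded per dose group.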

[5] = Acute toxicity in ICR mouse assessed as mortality at 2133.30 mg/kg, ig administered daily for 2 weeks measured during compound dosing; format: organism-based; details: in vivo, po, 2133.3 mg/kg; procedure, shortened: as §2
[6] = Cmax in Wistar rat stomach at 10 mg/kg, po after 0.5 to 72 hrs by HPLC analysis; format: ADME, organism-based; parameters: dose 10 mg/kg, route oral; procedure, shortened: as §1
[7] = Tmax in Wistar rat brain at 10 mg/kg, po after 0.5 to 72 hrs by HPLC analysis; format: ADME, organism-based; procedure, shortened: as §1
[8] = Terminal half life in Wistar rat spleen at 10 mg/kg, po after 0.5 to 72 hrs by HPLC analysis; format: ADME, organism-based; details: read-out: beta t1/2 (converted); procedure, shortened: as §1
Rattus norvegicus [9] = test: Effect on heart rate in spontaneous hypertensive rat model at 10 and 15 mg/kg, po; format: ADME, organism-based; details: in vivo
[10] = Elimination rate constant in Wistar rat stomach at 10 mg/kg, po after 0.5 to 72 hrs by HPLC analysis; format: ADME, organism-based; procedure, shortened: as §1
[11] = Terminal half life in Wistar rat heart at 10 mg/kg, po after 0.5 to 72 hrs by HPLC analysis; format: ADME, organism-based; details: read-out: beta t1/2 (converted); procedure, shortened: as §1
[12] = Terminal half life in Wistar rat plasma at 10 mg/kg, po after 0.5 to 72 hrs by HPLC analysis; format: ADME, organism-based; details: read-out: beta t1/2 (converted)
Procedure, shortened: (§3)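 Wistar rats got an oral dose. Venous blood (0.5 mL) was taken predose and at 0.5, 1, 2, 4, 6, 8, 12, 24, 48 and 72 h, and plasma was spun 4000 × g, 4 °C, 10 min. Samples with internal standard were acetonitrile-precipitated, filtered and run on C18 reverse-phase HPLC with UV detection. Calibration used weighted regression of peak height ratio.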

[13] = Tmax in Wistar rat stomach at 10 mg/kg, po after 0.5 to 72 hrs by HPLC analysis; format: ADME, organism-based; procedure, shortened: as §1
[14] = Terminal half life in Wistar rat brain at 10 mg/kg, po after 0.5 to 72 hrs by HPLC analysis; format: ADME, organism-based; details: read-out: beta t1/2 (converted); procedure, shortened: as §1
[15] = Tmax in Wistar rat heart at 10 mg/kg, po after 0.5 to 72 hrs by HPLC analysis; format: ADME, organism-based; procedure, shortened: as §1
Mus musculus [16] = test: Acute toxicity in ICR mouse assessed as mortality at 1200 to 6742.38 mg/kg, ig administered daily for 2 weeks during compound dosing; format: organism-based; details: in vivo, po, 336 h; procedure, shortened: as §2
[17] = Cmax in Wistar rat brain at 10 mg/kg, po after 0.5 to 72 hrs by HPLC analysis; format: ADME, organism-based; parameters: dose 10 mg/kg, route oral; procedure, shortened: as §1
[18] = AUC (0 to 72 hrs) in Wistar rat plasma at 10 mg/kg, po by HPLC analysis; format: ADME, organism-based; parameters: dose 10 mg/kg, time < 72 hr, route oral; procedure, shortened: as §3
Rattus norvegicus [19] = test: Antihypertensive activity in spontaneous hypertensive rat model assessed as mean blood pressure at 10 mg/kg, po administered for 2 hrs; format: functional
Procedure, shortened: (§4)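 Male SHRs were randomized, n = 6 per group. Compound was suspended in DMSO/oleic acid (1:4) and given by oral gavage; vehicle controls got the same volume of solvent. SBP and DBP were recorded in conscious animals by noninvasive tail-artery manometry. MBP = (SBP − DBP)/3 + DBP. Data are mean ± SEM, with p < 0.05 taken as significant.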

Mus musculus [20] = test: Acute toxicity in ICR mouse assessed as change in body weight at 1200 to 6742.38 mg/kg, ig administered daily for 2 weeks during compound dosing; format: organism-based; details: in vivo, po, 336 h
Procedure, shortened: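 Male and female ICR mice (20 ± 2 g) received intragastric doses of 1200–6742.38 mg/kg. Body weight of surviving mice compared after two weeks of observation.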

[21] = Terminal half life in Wistar rat liver at 10 mg/kg, po after 0.5 to 72 hrs by HPLC analysis; format: ADME, organism-based; details: read-out: beta t1/2 (converted); procedure, shortened: as §1
[22] = Elimination rate constant in Wistar rat plasma at 10 mg/kg, po after 0.5 to 72 hrs by HPLC analysis; format: ADME, organism-based; procedure, shortened: as §3
[23] = Cmax in Wistar rat plasma at 10 mg/kg, po after 0.5 to 72 hrs by HPLC analysis; format: ADME, organism-based; parameters: dose 10 mg/kg, route oral; procedure, shortened: as §3
Rattus norvegicus [24] = test: Antihypertensive activity in spontaneous hypertensive rat model assessed as reduction in mean blood pressure at 10 mg/kg, po administered for 12 hrs; format: functional, organism-based; procedure, shortened: as §4
[25] = Tmax in Wistar rat plasma at 10 mg/kg, po after 0.5 to 72 hrs by HPLC analysis; format: ADME, organism-based; procedure, shortened: as §3
[26] = Terminal half life in Wistar rat kidney at 10 mg/kg, po after 0.5 to 72 hrs by HPLC analysis; format: ADME, organism-based; details: read-out: beta t1/2 (converted); procedure, shortened: as §1
[27] = Acute toxicity in ICR mouse assessed as mortality at 2844.40 mg/kg, ig administered daily for 2 weeks measured during compound dosing; format: organism-based; details: in vivo, po, 2844.4 mg/kg; procedure, shortened: as §2
Mus musculus [28] = test: Acute toxicity in ICR mouse assessed as hyperthyroidism at 1600 to 6742.38 mg/kg, ig administered daily for 2 weeks measured 5 hrs post last dose; format: organism-based; details: in vivo, po; procedure, shortened: as §2
Mus musculus [29] = test: Acute toxicity in ICR mouse assessed as obvious untoward reaction at 1200 to 6742.38, ig administered daily for 2 weeks during compound dosing; format: organism-based; details: in vivo, po, 336 h; procedure, shortened: as §2
[30] = Acute toxicity in ICR mouse assessed as mortality at 1200 mg/kg, ig administered daily for 2 weeks measured during compound dosing; format: organism-based; details: in vivo, po; procedure, shortened: as §2
Stomach = test: AUC (0 to 72 hrs) in Wistar rat stomach at 10 mg/kg, po by HPLC analysis; format: ADME, organism-based; parameters: time < 72 hr, dose 10 mg/kg, route oral; details: in vivo; procedure, shortened: as §1

In the case of `CCCCc1nc(Cl)c(C(=O)O)n1Cc1ccc(-c2ccccc2-c2noc(=O)[nH]2)cc1`, the Cmax [1] is reported as 10.5 ng/g, the k el [2] is reported as 2.19e-05 s⁻¹ and the Activity (Mus musculus [3]) is reported as “Non-toxic”. The Activity (Mus musculus [4]) was “Non-toxic”, the mortality at 336 h [5] was 20% and the Cmax [6] was 8.91 ng/g. For the same compound, the Tmax [7] was 2 h, the half-life [8] was 8.74 h and the Activity (Rattus norvegicus [9]) was “Non-toxic”. The k el [10] was 1.39e-05 s⁻¹, the half-life [11] was 9.13 h and the half-life [12] was 18.2 h. For the same compound, the Tmax [13] was 0.5 h, the half-life [14] was 16.9 h and the Tmax [15] was 0.5 h. For the same compound, the Activity (Mus musculus [16]) was “Toxic”, the Cmax [17] was 5.8 ng/g and the AUC(0-t) at 72 h [18] was 296 ng·h/mL. The Activity (Rattus norvegicus [19]) was 41 mmHg, the Activity (Mus musculus [20]) was “Non-toxic” and the half-life [21] was 10.7 h. The k el [22] was 1.11e-05 s⁻¹, the Cmax [23] was 10.3 ng/mL and the Activity (Rattus norvegicus [24]) was “Active”. The Tmax [25] was 2 h, the half-life [26] was 15.6 h and the mortality at 336 h [27] was 40%. The Activity (Mus musculus [28]) was “Toxic”, the Activity (Mus musculus [29]) was “Non-toxic” and the mortality at 336 h [30] was 0%. It also gave an AUC (Stomach) of 221.03 ng·h/g.
